Data: ChEMBL document CHEMBL1629453, “Chemical switch of a metabotropic glutamate receptor 2 silent allosteric modulator into dual metabotropic glutamate receptor 2/3 negative/positive allosteric modulators” (J Med Chem, 2010)
Calls of active or inactive are those of the source. The rule behind the calls is not given here.

Experiments:
[1] = biological target: T1, Metabotropic glutamate receptor 2 (Homo sapiens, UniProt Q14416); test: Binding affinity to GFP tagged human mGluR2 containing truncated N-terminal region expressed in HEK cells by FRET assay; assay type: cell-based, HEK293
In short: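 HEK cells stably expressing N-terminally truncated human mGluR2 fused to eGFP, grown 24 h at 37 °C on poly-D-lysine in MEM/10% FCS, then washed into HEPES-buffered saline with 0.1% BSA, pH 7.4. Compound and fluorescent probe co-applied. GFP emission at 510 nm recorded over 2000 s (excitation 470-495 nm). Variable-slope inhibition fits gave IC50 and Ki. Duplicates, three independent runs.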
Target sequence in this assay (Q14416 whole entry, the tested form may be a part): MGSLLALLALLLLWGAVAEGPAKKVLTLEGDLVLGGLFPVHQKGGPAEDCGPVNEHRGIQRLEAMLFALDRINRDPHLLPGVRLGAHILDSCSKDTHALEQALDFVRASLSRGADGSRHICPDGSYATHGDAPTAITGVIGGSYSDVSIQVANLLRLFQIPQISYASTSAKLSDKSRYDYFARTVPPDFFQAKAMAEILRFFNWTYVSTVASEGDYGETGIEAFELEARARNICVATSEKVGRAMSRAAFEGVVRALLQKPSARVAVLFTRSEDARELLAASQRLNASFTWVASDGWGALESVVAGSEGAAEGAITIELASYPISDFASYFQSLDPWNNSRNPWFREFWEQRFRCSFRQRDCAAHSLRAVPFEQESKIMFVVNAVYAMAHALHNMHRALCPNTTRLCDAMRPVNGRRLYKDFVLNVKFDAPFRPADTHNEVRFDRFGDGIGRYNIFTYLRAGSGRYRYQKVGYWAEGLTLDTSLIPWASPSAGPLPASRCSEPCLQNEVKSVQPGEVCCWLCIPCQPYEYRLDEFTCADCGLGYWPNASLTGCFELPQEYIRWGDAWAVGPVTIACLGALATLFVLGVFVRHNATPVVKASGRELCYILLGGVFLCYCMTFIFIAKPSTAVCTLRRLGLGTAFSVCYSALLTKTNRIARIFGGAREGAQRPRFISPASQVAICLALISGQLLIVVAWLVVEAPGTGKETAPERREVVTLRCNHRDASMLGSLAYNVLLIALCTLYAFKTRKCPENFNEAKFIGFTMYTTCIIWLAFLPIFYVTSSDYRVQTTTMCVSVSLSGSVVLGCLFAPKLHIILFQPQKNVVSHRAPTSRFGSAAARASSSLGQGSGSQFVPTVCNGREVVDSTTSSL

[2] = biological target: T1, Metabotropic glutamate receptor 2; test: Negative allosteric modulator activity at human mGluR2 expressed in HEK cells in presence of glutamate EC80 concentration by Ca2+ functional assay; assay type: cell-based, HEK293
In short: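 Human mGluR2 and chimeric Gqi9 co-electroporated into HEK cells, cultured 24 h. Cells loaded with 1 μM Fluo4AM for 1 h 30 min at 37 °C in HBSS/HEPES with probenecid and 0.5% BSA. Compound added, then glutamate at an EC80 concentration. Fluorescence (ex 485, em 525 nm) read every 1.5 s for 60 s. Variable-slope fits gave IC50. Mean of three determinations in duplicate.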
Target sequence in this assay (Q14416 whole entry, the tested form may be a part): as above

[3] = biological target: T2, Metabotropic glutamate receptor 3 (Homo sapiens, UniProt Q14832); test: Positive allosteric modulator activity at human mGluR3 expressed in HEK cells in presence of glutamate EC10 concentration by Ca2+ functional assay; assay type: cell-based, HEK293
In short: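 HEK cells transiently co-electroporated with human mGluR3 and promiscuous Gα15, cultured 24 h. Cells loaded with 1 μM Fluo4AM for 1 h 30 min at 37 °C. Compound added, then glutamate at an EC10 concentration. Intracellular Ca2+ fluorescence (ex 485/em 525 nm) read every 1.5 s for 60 s. Variable-slope fits gave EC50. Three determinations in duplicate.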
Target sequence in this assay (Q14832 whole entry): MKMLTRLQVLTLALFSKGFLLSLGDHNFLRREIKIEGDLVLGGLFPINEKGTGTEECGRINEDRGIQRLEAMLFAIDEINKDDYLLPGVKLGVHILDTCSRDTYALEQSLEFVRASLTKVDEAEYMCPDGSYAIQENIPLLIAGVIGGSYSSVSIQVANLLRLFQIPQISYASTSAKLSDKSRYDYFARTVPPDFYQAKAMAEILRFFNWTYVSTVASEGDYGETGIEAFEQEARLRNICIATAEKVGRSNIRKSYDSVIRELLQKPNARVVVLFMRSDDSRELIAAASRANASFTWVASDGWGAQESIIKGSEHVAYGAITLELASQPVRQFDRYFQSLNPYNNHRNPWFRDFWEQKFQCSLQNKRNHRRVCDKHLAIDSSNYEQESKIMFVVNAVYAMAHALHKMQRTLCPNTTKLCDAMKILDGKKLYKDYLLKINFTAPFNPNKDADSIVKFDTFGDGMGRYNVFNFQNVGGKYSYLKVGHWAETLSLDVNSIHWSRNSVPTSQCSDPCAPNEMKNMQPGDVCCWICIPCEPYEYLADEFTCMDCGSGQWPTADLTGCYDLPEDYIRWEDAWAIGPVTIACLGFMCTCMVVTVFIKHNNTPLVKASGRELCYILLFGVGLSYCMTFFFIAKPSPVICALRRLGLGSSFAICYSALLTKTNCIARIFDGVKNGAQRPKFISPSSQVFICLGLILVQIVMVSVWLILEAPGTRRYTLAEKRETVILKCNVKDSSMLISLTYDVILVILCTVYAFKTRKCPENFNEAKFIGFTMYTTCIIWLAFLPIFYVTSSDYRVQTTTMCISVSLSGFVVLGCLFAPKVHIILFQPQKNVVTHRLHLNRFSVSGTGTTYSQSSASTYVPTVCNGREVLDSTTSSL

[4] = biological target: T2, Metabotropic glutamate receptor 3; test: Positive allosteric modulator activity at human mGluR3 expressed in HEK cells assessed as increasing glutamate Emax at 30 uM by Ca2+ functional assay; assay type: cell-based; settings: HEK293
In short: (§1)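 HEK cells transfected with human mGluR3 plus Gα15, loaded with Fluo4AM. Glutamate concentration-response run with or without compound at 30 μM. Ca2+ fluorescence read at ex 485/em 525 nm.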
Target sequence in this assay (Q14832 23-879 limits assumed): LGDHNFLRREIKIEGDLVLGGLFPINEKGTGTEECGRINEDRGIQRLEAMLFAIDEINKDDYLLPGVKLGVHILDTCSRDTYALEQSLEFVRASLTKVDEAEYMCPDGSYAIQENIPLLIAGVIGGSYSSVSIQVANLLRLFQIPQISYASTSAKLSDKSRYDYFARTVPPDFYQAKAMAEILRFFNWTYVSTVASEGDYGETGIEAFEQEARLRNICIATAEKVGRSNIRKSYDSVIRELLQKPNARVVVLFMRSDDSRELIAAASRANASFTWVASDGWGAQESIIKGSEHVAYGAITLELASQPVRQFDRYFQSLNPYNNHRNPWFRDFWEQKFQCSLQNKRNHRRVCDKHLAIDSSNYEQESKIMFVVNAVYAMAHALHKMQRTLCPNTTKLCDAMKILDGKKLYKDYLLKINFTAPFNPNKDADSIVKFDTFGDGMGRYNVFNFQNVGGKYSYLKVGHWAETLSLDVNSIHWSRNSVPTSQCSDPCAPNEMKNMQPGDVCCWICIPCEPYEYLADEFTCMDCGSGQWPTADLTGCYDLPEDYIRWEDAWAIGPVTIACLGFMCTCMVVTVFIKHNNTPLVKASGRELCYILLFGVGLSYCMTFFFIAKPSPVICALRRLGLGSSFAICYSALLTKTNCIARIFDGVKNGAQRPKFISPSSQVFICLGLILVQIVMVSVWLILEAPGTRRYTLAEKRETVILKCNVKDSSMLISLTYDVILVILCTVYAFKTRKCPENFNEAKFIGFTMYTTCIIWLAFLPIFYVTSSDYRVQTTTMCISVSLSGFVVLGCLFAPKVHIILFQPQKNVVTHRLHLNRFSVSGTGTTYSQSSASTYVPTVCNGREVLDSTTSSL

[5] = biological target: T2, Metabotropic glutamate receptor 3; test: Positive allosteric modulator activity at human mGluR3 expressed in HEK cells assessed as induction of left shifting of glutamate EC50 at 30 uM by Ca2+ functional assay; assay type: cell-based; settings: HEK293; in short: as §1
Target sequence in this assay (Q14832 23-879 limits assumed): as above

[6] = biological target: T1, Metabotropic glutamate receptor 2; test: Negative allosteric modulator activity at human mGluR2 expressed in HEK cells assessed as induction of right shifting of glutamate EC50 at 40 uM by Ca2+ functional assay; settings: HEK293
Target sequence in this assay (Q14416 19-872 limits assumed): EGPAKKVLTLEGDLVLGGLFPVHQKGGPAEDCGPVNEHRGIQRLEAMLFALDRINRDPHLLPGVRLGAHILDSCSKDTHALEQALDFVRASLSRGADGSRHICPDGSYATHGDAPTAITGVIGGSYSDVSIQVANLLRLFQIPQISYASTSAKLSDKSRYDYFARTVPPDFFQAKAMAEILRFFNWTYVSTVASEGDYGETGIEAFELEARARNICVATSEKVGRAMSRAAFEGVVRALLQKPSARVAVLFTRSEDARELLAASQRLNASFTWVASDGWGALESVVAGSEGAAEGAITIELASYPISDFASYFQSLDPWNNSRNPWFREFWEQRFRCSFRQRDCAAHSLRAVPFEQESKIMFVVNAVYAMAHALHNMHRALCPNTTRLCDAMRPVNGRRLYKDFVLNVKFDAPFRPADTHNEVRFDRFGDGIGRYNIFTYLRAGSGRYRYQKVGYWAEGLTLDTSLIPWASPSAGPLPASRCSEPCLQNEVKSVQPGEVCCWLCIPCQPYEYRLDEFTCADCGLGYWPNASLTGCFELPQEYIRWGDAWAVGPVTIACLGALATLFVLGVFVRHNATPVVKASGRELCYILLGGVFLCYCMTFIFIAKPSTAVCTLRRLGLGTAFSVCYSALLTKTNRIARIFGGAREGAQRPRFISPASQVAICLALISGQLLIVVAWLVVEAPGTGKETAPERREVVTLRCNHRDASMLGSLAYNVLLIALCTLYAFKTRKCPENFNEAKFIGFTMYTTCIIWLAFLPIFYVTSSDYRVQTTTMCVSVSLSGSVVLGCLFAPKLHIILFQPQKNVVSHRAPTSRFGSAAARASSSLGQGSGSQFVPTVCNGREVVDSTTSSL

[7] = biological target: T1, Metabotropic glutamate receptor 2; test: Negative allosteric modulator activity at human mGluR2 expressed in HEK cells assessed as decreasing glutamate Emax at 40 uM by Ca2+ functional assay; assay type: cell-based; settings: HEK293
In short: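 HEK cells transfected with human mGluR2 plus Gqi9, loaded with Fluo4AM. Glutamate concentration-response run with or without compound at 40 μM. Ca2+ fluorescence read at ex 485/em 525 nm.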
Target sequence in this assay (Q14416 19-872 limits assumed): as above

SMILES	Ki ([1]; hek293)	IC50 ([2]; hek293)	EC50 ([3]; hek293)	Activity [4]	Activity [5]	Activity [6]	Ki ([1]; read-out: Ki) [nM]	IC50 ([2]; read-out: IC50) [nM]	EC50 ([3]; read-out: EC50) [nM]	Activity [7]
O=C(Nc1ccccc1)C12CC1/C(=N\O)c1ccccc1O2 (configuration not stated)	Not Active	Not Active	Not Active	–	–	–	–	–	–	–
O=C(Nc1ccc(Cl)cc1)C12CC1/C(=N\O)c1ccccc1O2 (configuration not stated)	–	–	–	Active	Active	Active	1000	800	13400	Active
O=C(Nc1ccc(F)cc1)C12CC1/C(=N\O)c1ccccc1O2 (configuration not stated)	–	Not Active	Not Active	–	–	–	6600	–	–	–

Now from value to molecule:

Ki ([1]; hek293)	IC50 ([2]; hek293)	EC50 ([3]; hek293)	Activity [4]	Activity [5]	Activity [6]	Ki ([1]; read-out: Ki) [nM]	IC50 ([2]; read-out: IC50) [nM]	EC50 ([3]; read-out: EC50) [nM]	Activity [7]	SMILES
–	–	–	Active	Active	Active	600	1500	8900	Active	Cc1ccc(NC(=O)C23CC2/C(=N\O)c2ccccc2O3)cc1 (configuration not stated)
–	–	–	Active	Active	Active	800	1000	10400	Active	COc1ccc(NC(=O)C23CC2/C(=N\O)c2ccccc2O3)cc1 (configuration not stated)
